Published values of several laboratories.
Lines come from different studies, so protocols differ. pIC50: −log10 of the molar value.
Cell line: K562
Observed: cell growth or viability

Structure (SMILES)	assay	conditions	pIC50
C=CC(C)(C)c1[nH]cnc1/C=C1/NC(=O)[C@H](C(C)C)NC1=O	MTT	–	5.75
O=c1cc(OCc2cc(-c3ccc(C(F)(F)F)cc3)no2)c2ccccc2o1	MTS	72 h	< 4.00
CN1CCC(NC2CCc3[nH]c4c(C(N)=O)ccc(-c5ccccc5Cl)c4c3C2)CC1 (centres unmarked)	–	96 h	7.67
Cc1sc2c(c1C)C(c1ccc(Cl)cc1)=N[C@@H](CC(=O)NCCCCNC(=O)COc1cccc3c1C(=O)N(C1CCC(=O)NC1=O)C3=O)c1nnc(C)n1-2 (some centres unmarked)	CCK-8	72 h	6.14
c1ccc(-c2cc(CNc3cccc4cccnc34)on2)nc1	MTS	72 h	4.10
COc1ccc(Nc2ncnc3c2ncn3Cc2ccc(C(=O)NO)cc2)cc1	MTT	72 h	5.43
N/C(=N\O)c1ccc(-c2cc(CNc3cccc4cccnc34)on2)cc1	MTS	72 h	4.06
O=C(NO)c1ccc(Cn2cnc3c(Nc4ccc(F)c(Cl)c4)ncnc32)cc1	MTT	72 h	5.13
COc1cccc2c1C(=O)c1c(O)c3c(c(O)c1C2=O)C[C@@](O)(C(=O)CO)C[C@@H]3O[C@H]1C[C@H](N)[C@H](O)[C@H](C)O1	–	–	6.89
CC(C)=CCc1ncc(/C=C2\NC(=O)[C@H](C(C)C)NC2=O)[nH]1	MTT	–	< 4.82
O=C(NO)c1ccc(Cn2cnc3c(Nc4ccc(Cl)cc4)ncnc32)cc1	MTT	72 h	4.86
